The source made the active and inactive calls. The calls are words filed in the database; no cut-off is given here.
Experiments:
[1] = target: Baculoviral IAP repeat-containing protein 2 (Homo sapiens) (UniProt Q13490); test: Induction of auto-degradation of Flag-tagged cIAP1 expressed in HT1080 cells at […] by Western blot analysis; type: cell-based; conditions: HT-1080
[2] = test system: IMR-32; test: Induction of apoptosis in human IMR32 cells assessed as activation of caspase 3/7 at 30 uM after 24 hrs by fluorescence assay; type: functional, cell-based
In short: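 IMR-32 cells seeded at 2 × 10⁴/well, grown 24 h, then exposed to compounds for 24 h. Caspase-3/7 homogeneous reagent added, 0.5 h at room temperature. Fluorescence read at ex 485/em 535 nm and expressed as fold change over control. Means of triplicates; ANOVA with Bonferroni-type multiple t test.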

[3] = test system: IMR-32; test: Inhibition of cell proliferation in human IMR32 cells at 1 to 30 uM after 72 hrs by Alamarblue assay; type: functional, cell-based
In short: (§1)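 Cells (IMR-32, HT1080 or MCF-7) seeded at 2 × 10⁴/well and grown 24 h at 37 °C. Compounds at various concentrations added for 0–72 h at 37 °C, 5% CO₂. AlamarBlue then added for 3 h at 37 °C. Fluorescence read at ex 540/em 590 nm and converted to percentage cell growth.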

[4] = target: Baculoviral IAP repeat-containing protein 2 (Homo sapiens) (UniProt Q13490); test: Induction of degradation of Flag-tagged cIAP1 expressed in HT1080 cells at […] by Western blot analysis in presence of MG132; type: cell-based; conditions: HT-1080
[5] = target: Baculoviral IAP repeat-containing protein 2 (Homo sapiens) (UniProt Q13490); test: Induction of auto-degradation of Flag-tagged cIAP1 expressed in HT1080 cells at 0.1 to 10 uM by Western blot analysis; type: cell-based; conditions: HT-1080
In short: (§2)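 FLAG-tagged IAP-expressing HT1080 cells (1 × 10⁶), RPMI 1640 with 10% heat-inactivated FBS at 37 °C, 5% CO₂, treated for the stated period in medium with 10% FBS. SDS lysates equalized by BCA, resolved on 10–20% SDS–PAGE, PVDF, skim-milk block. Probed for CRABP-II, cIAP1, FLAG and β-actin with HRP secondaries, visualized by enhanced chemiluminescence.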

[6] = target: Baculoviral IAP repeat-containing protein 2 (Homo sapiens) (UniProt Q13490); test: Inhibition of MeBS-induced degradation of Flag-tagged cIAP1 expressed in HT1080 cells at 100 to 1000 uM by Western blot analysis; type: cell-based; conditions: HT-1080
[7] = test system: XIAP (Homo sapiens); test: Binding affinity to Flag-tagged XIAP expressed in HT1080 cells assessed as degradation of XIAP at 0.1 to 10 uM after 6 hrs by Western blot analysis; conditions: HT-1080
[8] = test system: HT-1080; test: Induction of apoptosis in human HT1080 cells at 1 to 30 uM after 24 hrs by lactate dehydrogenase assay; type: functional, cell-based
In short: (§3)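 HT1080 cells seeded at 2 × 10⁴/well, grown 24 h at 37 °C, then exposed to compounds for 24 h with or without 30 μg/mL etoposide. LDH release measured with a non-radioactive cytotoxicity kit; lysis-buffer wells served as high control. Substrate 30 min at room temperature, stopped, A490 read. Means of triplicates.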

[9] = test system: HT-1080; test: Induction of apoptosis in human HT1080 cells after 24 hrs by lactate dehydrogenase assay in presence of etoposide; type: functional, cell-based; in short: as §3
[10] = test system: HT-1080; test: Induction of apoptosis in human HT1080 cells assessed as activation of caspase 3/7 at 30 uM after 24 hrs by fluorescence assay; type: functional, cell-based
In short: (§4)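 HT1080 cells seeded at 2 × 10⁴/well, grown 24 h, then compounds added for 24 h with or without 30 μg/mL etoposide. Caspase-3/7 homogeneous reagent added, 10 h at room temperature. Fluorescence read at ex 485/em 535 nm and expressed as fold change in caspase activity. Means of triplicates; ANOVA with Bonferroni-type multiple t test.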

[11] = test system: HT-1080; test: Induction of apoptosis in human HT1080 cells assessed as activation of caspase 3/7 at 30 uM after 24 hrs by fluorescence assay in presence of etoposide; type: functional, cell-based; in short: as §4
[12] = target: T1, Complex of retinoic acid binding (CRABPII) and inhibitor of apoptosis (cIAP1) proteins (Homo sapiens) (UniProt P29373+Q13490); test: Binding affinity to Flag-tagged cIAP1/CRABP2 expressed in human HT1080 cells assessed as induction in CRABP-2 degradation after 12 hrs by Western blot analysis; type: cell-based; conditions: HT-1080; in short: as §2
[13] = target: T1, Complex of retinoic acid binding (CRABPII) and inhibitor of apoptosis (cIAP1) proteins (Homo sapiens); test: Binding affinity to Flag-tagged cIAP1/CRABP2 expressed in human HT1080 cells assessed as induction in CRABP-2 degradation at 0.1 to 10 uM after 6 hrs by Western blot analysis; type: cell-based; conditions: HT-1080; in short: as §2
[14] = target: T1, Complex of retinoic acid binding (CRABPII) and inhibitor of apoptosis (cIAP1) proteins (Homo sapiens); test: Binding affinity to Flag-tagged cIAP1/CRABP2 expressed in human HT1080 cells assessed as induction in cIAP1 degradation at 0.1 to 10 uM after 6 hrs by Western blot analysis; type: cell-based; conditions: HT-1080; in short: as §2
[15] = target: T1, Complex of retinoic acid binding (CRABPII) and inhibitor of apoptosis (cIAP1) proteins (Homo sapiens); test: Binding affinity to Flag-tagged cIAP1/CRABP2 expressed in human HT1080 cells assessed as formation of ternary complex by GST-pull down assay; type: cell-based; conditions: HT-1080
[16] = test system: MCF7; test: Inhibition of cell proliferation in human MCF7 cells at 1 to 30 uM after 72 hrs by Alamar blue assay; type: functional, cell-based; in short: as §1
[17] = test system: HT-1080; test: Inhibition of cell proliferation in human HT1080 cells at 1 to 30 uM after 72 hrs by Alamar blue assay; type: functional, cell-based; in short: as §1
[18] = target: T1, Complex of retinoic acid binding (CRABPII) and inhibitor of apoptosis (cIAP1) proteins (Homo sapiens); test: Binding affinity to Flag-tagged cIAP1/CRABP2 expressed in human IMR32 cells assessed as reduction in MycN level at 1 to 10 uM after 48 hrs by Western blot analysis; type: cell-based; conditions: IMR-32
[19] = test system: IMR-32; test: Inhibition of cell proliferation in human IMR32 cells after 72 hrs by Alamarblue assay; type: functional, cell-based; in short: as §1
[20] = target: T1, Complex of retinoic acid binding (CRABPII) and inhibitor of apoptosis (cIAP1) proteins (Homo sapiens); test: Binding affinity to Flag-tagged cIAP1/CRABP2 expressed in human HT1080 cells assessed as reduction in CRABP2 level at 0.1 uM to 1 uM after 6 hrs by Western blot analysis; type: cell-based; conditions: HT-1080; in short: as §2
[21] = target: T1, Complex of retinoic acid binding (CRABPII) and inhibitor of apoptosis (cIAP1) proteins (Homo sapiens); test: Binding affinity to Flag-tagged cIAP1/CRABP2 expressed in human MCF7 cells assessed as reduction in CRABP2 level at 0.1 uM to 1 uM after 6 hrs by Western blot analysis; type: cell-based
[22] = target: T1, Complex of retinoic acid binding (CRABPII) and inhibitor of apoptosis (cIAP1) proteins (Homo sapiens); test: Binding affinity to Flag-tagged cIAP1/CRABP2 expressed in human HT1080 cells assessed as induction in CRABP-2 degradation after 48 hrs by Western blot analysis; type: cell-based; conditions: HT-1080; in short: as §2
[23] = target: T1, Complex of retinoic acid binding (CRABPII) and inhibitor of apoptosis (cIAP1) proteins (Homo sapiens); test: Binding affinity to Flag-tagged cIAP1/CRABP2 expressed in human HT1080 cells assessed as induction in CRABP-2 degradation after 6 hrs by Western blot analysis; type: cell-based; conditions: HT-1080; in short: as §2
[24] = target: T1, Complex of retinoic acid binding (CRABPII) and inhibitor of apoptosis (cIAP1) proteins (Homo sapiens); test: Binding affinity to Flag-tagged cIAP1/CRABP2 expressed in human HT1080 cells assessed as induction in cIAP1 degradation at 30 uM after 6 hrs by Western blot analysis; type: cell-based; conditions: HT-1080; in short: as §2
[25] = target: T1, Complex of retinoic acid binding (CRABPII) and inhibitor of apoptosis (cIAP1) proteins (Homo sapiens); test: Binding affinity to Flag-tagged cIAP1/CRABP2 expressed in human HT1080 cells assessed as induction in CRABP-2 degradation at 1 uM after 6 hrs by Western blot analysis in presence of proteasome inhibitor lactacystin; type: cell-based; conditions: HT-1080
In short: (§5)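 HT1080 cells expressing FLAG-tagged cIAP1 were pretreated with proteasome inhibitor (MG132 or lactacystin), then given 1 μM degrader for 6 h. CRABP-II read by Western blot: SDS lysates equalized by BCA, 10–20% SDS–PAGE, PVDF, ECL.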

[26] = target: T1, Complex of retinoic acid binding (CRABPII) and inhibitor of apoptosis (cIAP1) proteins (Homo sapiens); test: Binding affinity to Flag-tagged cIAP1/CRABP2 expressed in human HT1080 cells assessed as induction in CRABP-2 degradation at 1 uM after 6 hrs by Western blot analysis in presence of proteasome inhibitor MG132; type: cell-based; conditions: HT-1080; in short: as §5
[27] = target: T1, Complex of retinoic acid binding (CRABPII) and inhibitor of apoptosis (cIAP1) proteins (Homo sapiens); test: Binding affinity to Flag-tagged cIAP1/CRABP2 expressed in human HT1080 cells assessed as induction in CRABP-2 degradation at 1 uM after 6 hrs by Western blot analysis; type: cell-based; conditions: HT-1080; in short: as §2
[28] = target: T1, Complex of retinoic acid binding (CRABPII) and inhibitor of apoptosis (cIAP1) proteins (Homo sapiens); test: Binding affinity to Flag-tagged cIAP1/CRABP2 expressed in human HT1080 cells assessed as induction in CRABP-2 degradation at 1 uM after 6 hrs by Western blot analysis in presence of MeBS; type: cell-based; conditions: HT-1080
[29] = test system: HT-1080; test: Induction of apoptosis in human HT1080 cells at 1 to 30 uM after 24 hrs by lactate dehydrogenase assay in presence of etoposide; type: functional, cell-based; in short: as §3
[30] = target: T1, Complex of retinoic acid binding (CRABPII) and inhibitor of apoptosis (cIAP1) proteins (Homo sapiens); test: Binding affinity to Flag-tagged cIAP1/CRABP2 expressed in human IMR32 cells assessed as reduction in CRABP-2 level at 1 to 10 uM after 24 hrs by Western blot analysis; conditions: IMR-32

Sequence of Baculoviral IAP repeat-containing protein 2 (Homo sapiens) (Q13490 whole entry): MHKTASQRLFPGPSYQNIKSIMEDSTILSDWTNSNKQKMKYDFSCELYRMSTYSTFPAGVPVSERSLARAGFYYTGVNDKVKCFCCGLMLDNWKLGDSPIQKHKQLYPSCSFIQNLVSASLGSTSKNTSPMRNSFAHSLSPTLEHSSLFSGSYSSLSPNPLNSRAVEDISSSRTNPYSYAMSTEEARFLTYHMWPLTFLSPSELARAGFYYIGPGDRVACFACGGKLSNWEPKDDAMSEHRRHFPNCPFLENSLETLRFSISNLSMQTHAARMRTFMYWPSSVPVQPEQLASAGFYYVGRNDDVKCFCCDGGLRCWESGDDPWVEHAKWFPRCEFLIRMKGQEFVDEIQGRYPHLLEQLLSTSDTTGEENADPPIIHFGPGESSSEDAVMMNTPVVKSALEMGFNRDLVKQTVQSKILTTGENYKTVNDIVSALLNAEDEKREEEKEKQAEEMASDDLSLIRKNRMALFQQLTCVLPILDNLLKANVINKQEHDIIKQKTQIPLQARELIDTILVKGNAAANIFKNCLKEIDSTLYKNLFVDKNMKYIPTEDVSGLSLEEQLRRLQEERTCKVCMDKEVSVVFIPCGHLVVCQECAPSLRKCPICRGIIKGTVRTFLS

SMILES | Activity [2] | inhibition [3] | Activity [5] | Activity [8] | Activity [9] | Activity [10] | Activity [11] | Activity [14] | Activity [15] | further results
CNC(=O)[C@H](CC(C)C)NC(=O)[C@@H](O)[C@H](N)Cc1ccccc1 | inactive | inactive | inactive |  |  |  |  |  |  | Activity [1]: inactive; Activity [4]: inactive; inhibition [6]: Active; Activity [7]: inactive
CC1=C(/C=C/C(C)=C/C=C/C(C)=C/C(=O)O)C(C)(C)CC/C1=N\OCC(=O)NCCOCCOCCOC(=O)[C@H](CC(C)C)NC(=O)[C@@H](O)[C@H](N)Cc1ccccc1 |  |  |  | inactive | Dose-dependent effect | inactive | Active |  |  | Activity [12]: Active
CC1=C(/C=C/C(C)=C/C=C/C(C)=C/C(=O)O)C(C)(C)CC/C1=N\OCC(=O)NCCOCCOCCNC(=O)[C@H](CC(C)C)NC(=O)CCCc1ccccc1 |  |  |  |  |  |  |  | inactive | inactive | Activity [13]: inactive
CNC(=O)[C@H](CC(C)C)NC(=O)CCCc1ccccc1 |  |  | inactive |  |  |  |  |  |  | 
CC1=C(/C=C/C(C)=C/C=C/C(C)=C/C(=O)O)C(C)(C)CC/C1=N\OCC(=O)NCCOCCOCCNC(=O)[C@H](CC(C)C)NC(=O)[C@@H](O)[C@H](N)Cc1ccccc1 | Active |  |  |  |  | inactive | inactive | inactive | Active | Activity [16]: inactive; Activity [17]: inactive; Activity [18]: Active; inhibition [19]: Dose-dependent effect; Activity [20]: Active; Activity [21]: Active; Activity [22]: Active; Activity [23]: Dose-dependent effect; Activity [24]: inactive; Activity [25]: inactive; Activity [26]: inactive; Activity [27]: Active; Activity [28]: inactive; Activity [29]: inactive; Activity [30]: Active
COC(=O)[C@H](CC(C)C)NC(=O)[C@@H](O)[C@H](N)Cc1ccccc1 | inactive | inactive |  | inactive | Dose-dependent effect | inactive | Active |  |  | 
